One assay has as its system PANC-1. Briefly: Antiproliferative activity against human PANC1 cells after 72 hrs by CCK8 assay. The settings on record: PANC-1, 72 h. (Tetrazolium dyes change colour on reduction, which living cells bring about.)
Another assay deals with ASPC1. Description: Antiproliferative activity against human AsPC1 cells after 72 hrs by CCK8 assay. The settings on record: ASPC1, 72 h.
In another assay the test system is L02. Briefly: Antiproliferative activity against human LO2 cells after 72 hrs by CCK8 assay. The settings on record: L02, 72 h.
For another assay, the system named is Ramos. Briefly: Antiproliferative activity against human Ramos cells after 72 hrs by CCK8 assay. In kind it is functional, cell-based. Put shortly:
(§1)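 Cells in RPMI-1640 with 10% FBS and 1% penicillin-streptomycin, 37 °C, 5% CO2. Seeded at 3,000 to 5,000 cells/well and grown one day, then exposed to compound for 72 h at 1.25 to 40 µmol/L, five replicates per concentration. CCK-8 read-out is absorbance at 450 nm. Dose-response curves used five concentrations. IC50 is the mean of at least three separate experiments.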

For the next assay, the system named is NCI-H1975. Briefly: Antiproliferative activity against gefitinib-resistant human NCI-H1975 cells harboring FAK after 72 hrs by CCK8 assay. In kind it is functional, cell-based. Particulars: NCI-H1975, 72 h. Put shortly: as §1
For a further assay, the system named is BXPC-3. Description: Antiproliferative activity against human BxPC3 cells after 72 hrs by CCK8 assay. Particulars: BXPC-3, 72 h.

In ChEMBL document CHEMBL4052657, “Design, synthesis and biological evaluation of sulfonamide-substituted diphenylpyrimidine derivatives (Sul-DPPYs) as potent focal adhesion kinase (FAK) inhibitors with antitumor activity” (Bioorg Med Chem, 2017) one finds IC50 data, which are given here for five compounds.

`CNC(=O)c1ccccc1Nc1nc(Nc2ccc(NS(=O)(=O)c3ccc(C)cc3)cc2)ncc1Cl`: the IC50 in the assay with PANC-1 is 2.76 µM; with ASPC1 it was 1.55 µM; in the assay with L02 it was 28.7 µM; in the assay on Ramos, 6.17 µM; in the assay on NCI-H1975, 7.07 µM; in the assay on BXPC-3 it was 19.4 µM.

`CNC(=O)c1ccccc1Nc1nc(Nc2ccc(NS(=O)(=O)c3ccc(OC)cc3)cc2)ncc1Cl`: the IC50 was 1.8 µM in the assay with PANC-1; 3.49 µM in the assay on ASPC1; 8.37 µM with L02; 9.1 µM in the assay with Ramos; 4.28 µM with NCI-H1975; 24.1 µM in the assay on BXPC-3.

Regarding `CNC(=O)c1ccccc1Nc1nc(Nc2ccc(Oc3ccc(NS(=O)(=O)C(F)(F)F)cc3)cc2)ncc1Cl`, the IC50 in the assay with PANC-1 was found to be 1.75 µM; with ASPC1, 2.39 µM; in the assay on L02, 3.37 µM; in the assay on Ramos it was 14.4 µM; in the assay with NCI-H1975, 4.1 µM; with BXPC-3, 5.86 µM.

`CNC(=O)c1ccccc1Nc1nc(Nc2ccc(NS(=O)(=O)c3ccc(F)cc3)c(OC)c2)ncc1Cl`: the 50% inhibitory concentration (IC50) in the assay on PANC-1 was 5.7 µM; with ASPC1, 6.69 µM; in the assay with L02 it was 19.7 µM; with Ramos, 24.6 µM; in the assay on NCI-H1975 it was 12.9 µM; in the assay with BXPC-3 it was 31.6 µM.

Regarding `CNC(=O)c1ccccc1Nc1nc(Nc2ccc(NS(=O)(=O)c3ccc(C)cc3)c(C)c2)ncc1Cl`, the 50% inhibitory concentration (IC50) amounted to 2.99 µM in the assay on PANC-1; 2.32 µM with ASPC1; 27.5 µM in the assay on L02; 20.3 µM in the assay on Ramos; 9.56 µM in the assay on NCI-H1975; 23.1 µM in the assay on BXPC-3.

In general, IC50 refers to the concentration that inhibits the measured activity by half. The low end stands for greater potency, the high end for weaker potency.
